Measured values gathered from unrelated publications.
Protocols differ between the studies behind these lines.
EGFR L858R/T790M: Epidermal growth factor receptor (EGFR, Homo sapiens, UniProt P00533, L858R/T790M)
EGFR: Epidermal growth factor receptor (EGFR, Homo sapiens, UniProt P00533)
EGFR del746-750: Epidermal growth factor receptor (EGFR, Homo sapiens, UniProt P00533, del746-750)
EGFR L858R: Epidermal growth factor receptor (EGFR, Homo sapiens, UniProt P00533, L858R)

Compound	target	test	conditions	measurement	value
COc1ccc2oc(-c3ccc4nc(N)oc4c3)c/c(=N\c3ccccc3NC(=O)CCN)c2c1	EGFR L858R/T790M	cell-free assay	1 µM	remaining signal	106%
C#Cc1cnc(Nc2ccc(CO)nc2)nc1Nc1ccccc1S(C)(=O)=NC#N (stereo not shown)	EGFR	enzyme activity, inhibitor, radiometric	1 µM	remaining activity	75.6%
COc1c(Cl)cccc1Nc1c(-c2ccncc2OC[C@@H]2COCCO2)[nH]c2c1C(=O)NCC2	EGFR	enzyme activity, inhibitor, radiometric	1 µM	inhibition	> 80%
CO[C@@H]1[C@H](N(C)C(=O)c2ccccc2)C[C@H]2O[C@]1(C)n1c3ccccc3c3c4c(c5c6ccccc6n2c5c31)C(=O)NC4	Epidermal growth factor receptor (EGFR, Homo sapiens, UniProt P00533, del747-752/P753S)	enzyme activity, inhibitor	1 µM	inhibition	10%
C#Cc1cnc(Nc2ccc(CO)cc2)nc1Nc1ccccc1C(=O)NC	EGFR	enzyme activity, inhibitor, radiometric	1 µM	remaining activity	10.1%
Cc1ccc(NC(=O)c2ccnc(C(F)(F)F)c2)cc1-c1cc(OCCO)nc(N2CCOCC2)c1	EGFR L858R/T790M	binding	1 µM	remaining binding	84%
CC#CC(=O)N1CCC[C@H]1c1nc(-c2ccc(C(=O)Nc3ccccn3)cc2)c2c(N)nccn12	EGFR del746-750	enzyme activity, inhibitor	1 µM	inhibition	0%
COc1ccc2[nH]c3c4[nH]c5ccc(OC)cc5c4c4c(c3c2c1)C(=O)NC4=O	Epidermal growth factor receptor (EGFR, Homo sapiens, UniProt P00533, L861Q)	binding	1 µM	remaining binding	71%
C=CC(=O)N1CCC([C@@H]2CCNc3c(C(N)=O)c(-c4ccc(Oc5ccccc5)cc4)nn32)CC1	EGFR del746-750	cell-free assay	1 µM	inhibition	21%
C[C@H]1CC[C@H](n2c3cnccc3c3cnc(Nc4ccc5c(n4)CCN(C(=O)CO)C5)nc32)CC1	EGFR L858R/T790M	cell-free assay	1 µM	remaining signal	93%
C#Cc1cnc(Nc2ccnc(CO)c2)nc1Nc1ccccc1S(C)(=O)=NC#N (stereo not shown)	EGFR	enzyme activity, inhibitor, radiometric	1 µM	remaining activity	80%
C1=C/COCc2cc(ccc2OCCN2CCCC2)Nc2nccc(n2)-c2cccc(c2)COC/1	EGFR L858R	binding	0.1 µM	remaining binding	71%
CN1CCN(C(=O)c2ccc(NC(=O)Nc3ccc(N(C)c4ccnc(Nc5ccc(CS(C)(=O)=O)cc5)n4)cc3)cc2)CC1	EGFR L858R	binding	1 µM	remaining binding	92%
